Series [1] relates to Rattus norvegicus. The experiment in a line: Half life in Wistar rat assessed as benzamidine at 50 mg/kg, po. In kind it is ADME, organism-based. Also on record: dose 50 mg/kg, route oral. As to conditions: in vivo. A digest of the protocol:
(§1)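 Male Wistar rats (initial weight 230 g) fitted with carotid artery and jugular vein cannulas, fasted 16 h; prodrug 50 mg/kg by oral gavage in 100 mM phosphate buffer pH 6.3 (n = 3); reference benzamidine 10 mg/kg iv in water for injection; blood at 30–480 min (oral) or 10–360 min (iv); plasma benzamidine by HPLC.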

The nature of series [2]: Activation of prodrug into benzamidine per mg of recombinant hmARC2 in 20 mM MES buffer of pH 6.0 for 30 mins. The method in brief: (§2)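 Recombinant human mARC1 or mARC2 (76 pmol) incubated with 0.5 mM prodrug, 1 mM NADH, 2 U pig liver carboxylesterase, 76 pmol cytochrome b5 and 7.6 pmol NADH cytochrome b5 reductase in 20 mM MES pH 6.0; amidine formed quantified by HPLC; turnover rates as mean ± SD of three incubations.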

Series [3] has as its target T1, Mitochondrial amidoxime-reducing component 1 (Homo sapiens) (UniProt Q5VT66).
T1 sequence (whole entry): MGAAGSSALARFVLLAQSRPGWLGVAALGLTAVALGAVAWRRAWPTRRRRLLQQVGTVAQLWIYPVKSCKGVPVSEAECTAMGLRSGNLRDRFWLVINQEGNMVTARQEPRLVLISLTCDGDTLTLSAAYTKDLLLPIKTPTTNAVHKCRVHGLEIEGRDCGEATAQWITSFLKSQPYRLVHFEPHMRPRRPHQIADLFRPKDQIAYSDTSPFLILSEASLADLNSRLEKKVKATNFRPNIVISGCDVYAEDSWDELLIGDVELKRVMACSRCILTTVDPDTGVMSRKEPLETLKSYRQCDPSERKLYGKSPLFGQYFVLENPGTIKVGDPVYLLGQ
The experiment in a line: Activation of prodrug into benzamidine per mg of recombinant hmARC1 in 20 mM MES buffer of pH 6.0 for 30 mins. A digest of the protocol: as §2

Series [4] relates to Liver microsomes. The experiment in a line: Stability in human liver microsomes assessed as conversion of prodrug into benzamidine per mg protein. Format: ADME, Microsome. The method in brief: (§3)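 Human or porcine liver/kidney subcellular fractions (microsomes, mitochondria, 9000g supernatant, cytosol); 0.3 mg protein with 1 mM prodrug in 100 mM potassium phosphate pH 6.3, preincubated 5 min at 37 °C aerobically, started with NADH (1 mM final); protein removed by centrifugation, supernatant analysed by HPLC; turnover as mean ± SD of two independent experiments measured twice.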
For orientation: Liver microsomes are a subcellular fraction often used to study metabolism.

Series [5] has as its system Rattus norvegicus. The experiment in a line: Clearance in Wistar rat assessed as benzamidine at 50 mg/kg, po. Format: ADME, organism-based. Also on record: dose 50 mg/kg, route oral. As to conditions: in vivo. The method in brief: as §1
A short description of series [6]: Stability in pig hepatocytes assessed as conversion of prodrug into benzamidoxime per mg protein. Format: ADME, cell-based, Sus scrofa, Hepatocyte.
Series [7] is described as follows: Stability in human liver mitochondria assessed as conversion of prodrug into benzamidine per mg protein. Format: ADME. A digest of the protocol: as §3
For series [8], the system named is Rattus norvegicus. The experiment in a line: Oral bioavailability in Wistar rat assessed as benzamidine at 50 mg/kg. In kind it is ADME, organism-based. To be noted: in vivo. The method in brief:
as §1

Series [9] is described as follows: Stability of the compound assessed as conversion to benzamidoxime at pH 2. Format: physicochemical. As to conditions: buffer. A digest of the protocol: (§4)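 Chemical stability: prodrug at 100 µM in 100 mM potassium phosphate buffer pH 2.0, 6.3 or 7.4 at 37 °C; remaining prodrug and hydrolysis products followed by HPLC.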
The nature of series [10]: Stability of the compound at pH 6.3. Format: physicochemical. To be noted: buffer. The method in brief:
as §4

Series [11] in a line: Stability in pig kidney mitochondria assessed as conversion of prodrug into benzamidine per mg protein. Format: ADME, Sus scrofa. The method in brief:
as §3

Series [12] is described as follows: Stability in pig liver mitochondria assessed as conversion of prodrug into benzamidine per mg protein. In kind it is ADME, Sus scrofa. The method in brief: as §3
The subject of series [13] is Rattus norvegicus. The experiment in a line: Volume of distribution in Wistar rat assessed as benzamidine at 50 mg/kg, po. Format: ADME, organism-based. More on the design: dose 50 mg/kg, route oral. To be noted: in vivo. A digest of the protocol: as §1
Series [14] in a line: Stability in pig hepatocytes assessed as conversion of prodrug into benzamidine per mg protein. Format: ADME, cell-based, Sus scrofa, Hepatocyte.
Series [15] is described as follows: Stability in pig liver cytosol assessed as conversion of prodrug into benzamidine per mg protein in potassium phosphate buffer of pH 6.3. In kind it is ADME, tissue-based, Sus scrofa. The method in brief:
as §3

Series [16] is described as follows: Stability in pig liver microsomes assessed as conversion of prodrug into benzamidine per mg protein. In kind it is ADME, Sus scrofa, Microsome. The method in brief: as §3
The nature of series [17]: Stability in pig liver 9000g supernatant assessed as conversion of prodrug into benzamidine per mg protein. Format: ADME, tissue-based, Sus scrofa. The method in brief:
as §3

Series [18] is described as follows: Stability of the compound at pH 7.4. In kind it is physicochemical. To be noted: buffer. A digest of the protocol:
as §4

The nature of series [19]: Stability of the compound in presence of 0.5 U esterase/250 uL. To be noted: isolated protein. Format: ADME. A digest of the protocol:
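Prodrugs incubated with pig liver carboxylesterase (0.5 U/250 µL) in 100 mM potassium buffer pH 7.4; hydrolysis followed by HPLC.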

In series [20] the test system is Rattus norvegicus. The experiment in a line: Mean residence time in Wistar rat assessed as benzamidine at 50 mg/kg, po. Format: ADME, organism-based. More on the design: dose 50 mg/kg, route oral. To be noted: in vivo. The method in brief: as §1
The nature of series [21]: Stability in human kidney mitochondria assessed as conversion of prodrug into benzamidine per mg protein. Format: ADME. The method in brief: as §3
The nature of series [22]: Stability in pig kidney microsomes assessed as conversion of prodrug into benzamidine per mg protein. Format: ADME, Sus scrofa, Microsome. The method in brief: as §3
In series [23] the test system is Rattus norvegicus. The experiment in a line: Tmax in Wistar rat assessed as benzamidine at 50 mg/kg, po. As to conditions: in vivo. In kind it is ADME, organism-based. More on the design: dose 50 mg/kg, route oral. The method in brief: as §1
A short description of series [24]: Stability in human kidney microsomes assessed as conversion of prodrug into benzamidine per mg protein. Format: ADME, Microsome. A digest of the protocol: as §3
Series [25] in a line: Stability in pig kidney 9000g supernatant assessed as conversion of prodrug into benzamidine per mg protein. Format: ADME, tissue-based, Sus scrofa. The method in brief: as §3
Series [26] concerns Rattus norvegicus. The experiment in a line: Cmax in Wistar rat assessed as benzamidine at 50 mg/kg, po. In kind it is ADME, organism-based. More on the design: dose 50 mg/kg, route oral. As to conditions: in vivo. The method in brief: as §1
The subject of series [27] is Liver. The experiment in a line: Stability in human liver 9000g supernatant assessed as conversion of prodrug into benzamidine per mg protein. Format: ADME, tissue-based. The method in brief: as §3
Series [28] can be described thus: Stability in human kidney mitochondria assessed as conversion of prodrug into pentamidine per mg protein. In kind it is ADME. A digest of the protocol:
as §3

Series [29] can be described thus: Stability in human kidney microsomes assessed as conversion of prodrug into pentamidine per mg protein. Format: ADME, Microsome. A digest of the protocol: as §3
Series [30] concerns Liver. The experiment in a line: Stability in human liver 9000g supernatant assessed as conversion of prodrug into pentamidine per mg protein. Format: ADME, tissue-based. The method in brief: as §3
Series [31] in a line: Stability in pig liver microsomes assessed as conversion of prodrug into pentamidine per mg protein. In kind it is ADME, Sus scrofa, Microsome. The method in brief: as §3
Series [32] is described as follows: Stability in pig liver mitochondria assessed as conversion of prodrug into pentamidine per mg protein. In kind it is ADME, Sus scrofa. A digest of the protocol: as §3
Series [33] is described as follows: Stability in pig kidney 9000g supernatant assessed as conversion of prodrug into pentamidine per mg protein. In kind it is ADME, tissue-based, Sus scrofa. The method in brief: as §3
The nature of series [34]: Stability in pig liver 9000g supernatant assessed as conversion of prodrug into pentamidine per mg protein. In kind it is ADME, tissue-based, Sus scrofa. A digest of the protocol: as §3
For series [35], the system named is Liver microsomes. The experiment in a line: Stability in human liver microsomes assessed as conversion of prodrug into pentamidine per mg protein. In kind it is ADME, Microsome. The method in brief: as §3
Series [36] is described as follows: Stability of the compound at pH 2. To be noted: buffer. In kind it is physicochemical. A digest of the protocol: as §4
Series [37] is described as follows: Stability in pig kidney mitochondria assessed as conversion of prodrug into pentamidine per mg protein. In kind it is ADME, Sus scrofa. The method in brief: as §3
Series [38] can be described thus: Activation of prodrug into pentamidine per mg of recombinant hmARC2 in 20 mM MES buffer of pH 6.0 for 30 mins. The method in brief: as §2
The nature of series [39]: Stability in human liver mitochondria assessed as conversion of prodrug into pentamidine per mg protein. In kind it is ADME. The method in brief:
as §3

Series [40] can be described thus: Stability in pig kidney microsomes assessed as conversion of prodrug into pentamidine per mg protein. In kind it is ADME, Sus scrofa, Microsome. The method in brief: as §3
Series [41] addresses T1, Mitochondrial amidoxime-reducing component 1 (Homo sapiens). The experiment in a line: Activation of prodrug into pentamidine per mg of recombinant hmARC1 in 20 mM MES buffer of pH 6.0 for 30 mins. The method in brief: as §2

As for `CC(C)[C@H](N)C(=O)O/N=C(\N)c1ccccc1`, the t1/2 in the series with Rattus norvegicus [1] is 2.922 h. Moreover, the Stability in [2] was 43.7 nmol/min; in series [3], 67.4 nmol/min/mg; in the series with Liver microsomes [4], 0.9 nmol/min/mg; in [6] it was 650 pmol/min; in series [7], 1.8 nmol/min/mg; in series [9], “Unstable”. In addition, the Stability result in series [10] was “Stable”; in series [11] it was 8.8 nmol/min/mg; in [12] it was 8.6 nmol/min/mg; in [14] it was 175 pmol/min; in [15], 1.2 nmol/min; in [16], 7 nmol/min/mg. In addition, the Stability is 3.4 nmol/min/mg in series [17]; “Stable” in series [18]; “Unstable” in [19]; 2 nmol/min/mg in series [21]; 10.4 nmol/min/mg in series [22]; 1.3 nmol/min in series [24]. Moreover, the Stability in [25] came out at 5.6 nmol/min; with Liver [27], 0.2 nmol/min/mg. In addition, in the series on Rattus norvegicus [5], the CL came to 50 mL/min/kg. For the same compound, the F in the series on Rattus norvegicus [8] is recorded as 87.7%. Moreover, the Vd in the series with Rattus norvegicus [13] worked out at 12.84 L/kg. For the same compound, in the series on Rattus norvegicus [20], the MRT was 4.323 h. In addition, the Tmax in the series on Rattus norvegicus [23] worked out at 0.833 h. In addition, the Cmax in the series on Rattus norvegicus [26] stood at 23.3 µM.

In the case of `CC(C)[C@H](N)C(=O)O/N=C(\N)c1ccc(OCCCCCOc2ccc(/C(N)=N/OC(=O)[C@@H](N)C(C)C)cc2)cc1`, the Stability in [28] is 0.4 nmol/min/mg; in [29] it was 0.3 nmol/min/mg; in the series on Liver [30], 0.2 nmol/min/mg; in [10], “Stable”; in series [31], 0.5 nmol/min/mg; in series [32] it was 1 nmol/min. For the same compound, the Stability in series [33] was 0.2 nmol/min/mg; in series [34] it was 0.4 nmol/min/mg; in series [18] it was “Stable”; in the series with Liver microsomes [35], 0.3 nmol/min/mg; in [19], “Unstable”; in [36], “Stable”. Moreover, the Stability was found to be 0.8 nmol/min/mg in [37]; 10.9 nmol/min/mg in series [38]; 0.2 nmol/min in [39]; 0.7 nmol/min/mg in series [40]; 48.8 nmol/min in series [41].

In general, MRT refers to the average time that molecules of a dose stay in the body. As a reminder, the Tmax is the time at which the peak concentration occurs. In general, Cmax refers to the peak of the concentration-time curve.

The record behind these values is ChEMBL document CHEMBL1681763, “Synthesis and biological evaluation of L-valine-amidoximeesters as double prodrugs of amidines” (Bioorg Med Chem, 2011).
